HIF act = HIF pathway transcriptional activation. U2OS HRE-luciferase reporter, luminescence; normalized: DMSO 0%, desferrioxamine 100%. hit rate 0.32% among 300,000. activation, % at 7.5 µM (by protocol). AID 1910;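 active = mean activation of at least 10% of the iron chelator positive control signal, with at least half of replicates also reaching 10%; inconclusive = mean and replicate majority disagree about reaching 10%; inactive = mean and most replicates under 10%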
Beta cell apopt = beta cell apoptosis inhibition | INS-1E cytokine-induced death, ATP luminescence, 48 h; percent of positive-control rescue, neutral wells zero | protection from apoptosis, % (test concentration not listed) | hit rate 0.8% among 300,000;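 active = Every replicate reaches about 75%, or at least half do and their mean reaches it too, limit read from the data; inconclusive = At least half of replicates reach the limit but their mean does not; inactive = Under half of replicates reach the limit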;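 note: 0% = cytokine-treated negative control wells and 100% = positive control rescue; higher means more ATP so stronger rescue from cytokine killing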
SKKanGAS inh = blocks kanamycin growth of S. pyogenes SKKanGAS strain. BacTiter-Glo, 6 h. inhibition, % at 7.5 µM. hit rate 1.3% among 300,000. AID 1662;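 active = mean replicate score, as percent of positive control median, at least 50; inconclusive = mean below 50 but one replicate at or above 50; inactive = mean and every replicate below 50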;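 note: strain carries kanamycin resistance gene driven by streptokinase promoter and grows in 40 µg/ml kanamycin; loss of luminescence reflects streptokinase promoter inhibition or plain growth inhibition; 0% = median of DMSO wells and 100% = positive control at its reference dose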
CSC inhib = blocks cancer stem cells. cancer stem cell-like cells viability, luminescence. inhibition, % at 7.5 µM. hit rate 1.1% among 300,000. AID 2717; in the data active = inhibition above about 75%; inconclusive = no clear call, values can overlap the other calls; tested in HMLE shEcad cells
PfHsp90 yeast 2 = inhibits growth of yeast expressing Plasmodium falciparum Hsp90; inhibition, % at 9.4 µM; S. cerevisiae expressing PfHsp90, BacTiter-Glo ATP, 48 h; yeast lacking PDR1 and PDR3 efflux regulators; hit rate 0.32% among 310,000; AID 504621;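 active = every replicate shows inhibition above about 80%, whatever the replicate mean, limit read from the data; inconclusive = mean inhibition reaches the set limit but some replicate falls short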;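 note: 0% = DMSO neutral controls and 100% = 20 µM radicicol positive controls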
T cruzi inh = T. cruzi replication inhibition | T. cruzi beta-gal in NIH3T3, luminescence, 90 h | inhibition, % (concentration not given with the values) | hit rate 1.4% among 300,000;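 active = mean inhibition across valid replicates above about 55%, limit read from the data; inconclusive = mean below that limit but half or more replicates reach it; inactive = mean below it, under half of replicates reach it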;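 note: signal also drops with host cell toxicity which is not excluded here; 0% = plate median of DMSO wells and 100% = zero luminescence signal; higher percent means less beta-gal luminescence so fewer parasites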
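System: Mouse NIH/3T3 fibroblasts infected with β-gal-expressing T. cruzi Tulahuen C4 | Quantity: NIH/3T3 cells, 5,000 per well | Reagent: 5000 reporter trypomastigotes per well | Dosing: Compound pinned at 50 nL/well, DMSO | Schedule: 3 h host attachment, then at least 90 h co-culture | Detection: GalScreen luminescence, 60 min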
* = called active by the depositor; ? = inconclusive; . = no result given. This is a sample that favours compounds with a hit; in the whole collection about 3.6% have one here.

SMILES	HIF act	Beta cell apopt	SKKanGAS inh	CSC inhib	PfHsp90 yeast 2	T cruzi inh
C1CC(=NN=C2CCSCC2)CCS1	.	.	.	.	-5	.
COCC(C)NC(=O)C(C)N1c2cccc3cccc(c23)S1(=O)=O (centres undefined)	-35	-7	0	-1	-30	-6
CC(C)(C)c1ccccc1OCCN1CCCC1	0	0	0	-20	-13	60*
Cc1nn(C(C)C)c(C)c1CN1CCC(C(=O)Nc2cccc(-c3cccc(F)c3)c2)CC1	-1	5	-6	30	-18	55*
Cc1cc(C)n2nc(SC(C)C(=O)Nc3ccccc3F)nc2n1 (centres undefined)	.	-3	.	0	5	.
O=C(Nc1cccc(-c2cn3cccnc3n2)c1)c1ccc(Br)o1	0	1	-7	.	.	71*
O=C(CN1CCOCC1)Nc1nc(-c2ccccc2Cl)cs1	0	3	3	-11	2	1
CCc1ccc2nc(N(CCCN(C)C)C(=O)c3ccc(S(=O)(=O)N4CCCC4)cc3)sc2c1	-1	1	-3	-9	6	37
O=C(NC1CCN(Cc2ccccc2)CC1)c1ccc(S(=O)(=O)NCc2ccco2)cc1	0	8	4	2	34	73*
Cc1c(Cl)cccc1NC(=O)CN1CCC(C(O)(c2ccccc2)c2ccccc2)CC1	0	0	23	30	-8	62*
COc1ccc(N2CCN(C(CNS(=O)(=O)c3cccs3)c3cccnc3)CC2)cc1 (centres undefined)	0	5	-1	-9	-13	43
CCCCn1c(SCC(=O)c2ccccc2)nc2c1c(=O)[nH]c(=O)n2C	0	-1	80*	0	-13	-7
CSc1ncccc1C(=O)OCC(=O)NC1CC1	.	.	.	.	0	.
COc1ccc(CCN2CCCC(CN(C)C(=O)c3ccoc3C)C2)cc1 (centres undefined)	0	-10	-5	-6	5	-2
Cc1ccsc1/C=N\NC(=O)c1n[nH]c2c1CCC2	-1	20	7	130*	0	-16
Cn1c(SCC(=O)c2ccccc2)nnc1-c1ccco1	13*	-4	-1	.	-1	-9
O=C(/C=C(\c1ccccc1)n1cncn1)c1ccccc1	0	0	0	-4	9	28
O=C(CBr)c1ccc([N+](=O)[O-])c(CS(=O)(=O)c2ccc(Cl)cc2)c1	-1	-2	5	12	-2	-24
CCCCCCN(C(=O)CCCCCN1C(=O)NC(c2ccc(-c3ccccc3)cc2)C(C(=O)OCc2ccccc2)=C1C)C(C(=O)NCCCC)c1ccc(OCC(=O)OC)cc1 (centres undefined)	0	-6	19	-2	.	10
Cc1nn(-c2ccccc2)c(N)c1-c1ccccc1	3	-3	1	7	.	-2
Cc1ccc(S(=O)(=O)N2CCCCC2c2cccnc2)c(C)c1C (centres undefined)	0	98*	-13	15	-37	54
CC(C)N(c1ccccc1)c1ccc(NC(=O)CCl)cc1	-3	-8	3	-7	19	80*
CC1=Nc2ccccc2/C1=C\c1sc(Nc2ccc(C)cc2)nc1O	0	42	37	85*	1	29
Cc1ccc2[nH]c(CNC(=O)c3ccccc3F)cc2c1	1	0	-2	-22	19	0
CN(C)C(CNC(=O)c1coc2ccccc2c1=O)c1ccccc1 (centres undefined)	-34	.	8	10	-11	-20
SMILES	HIF act	Beta cell apopt	SKKanGAS inh	CSC inhib	PfHsp90 yeast 2	T cruzi inh
O=C1CCCC2=C1C(c1ccc(Cl)cc1)C1C(=O)c3ccccc3C1=N2 (centres undefined)	0	-5	24	21	-21	44
COc1ccc(/C=C/C(=O)NC(=S)NNC(=O)Cc2cccs2)cc1OC	-23	7	67*	17	-26	-23
COc1ccc(-c2nc(Cn3c(SCc4ccc(C)cc4)nc4ccncc43)c(C)o2)cc1OC	2	0	21	12	-6	48
COc1ccccc1NS(=O)(=O)c1cc(NC(=O)C2CCC2)ccc1N1CCCCC1	0	37	7	5	1	57*
CCOC(=O)C(C)(C)n1nnc(-c2ccc([N+](=O)[O-])cc2)n1	0	-7	-13	-2	23	4
C=C(C(=O)Oc1ccccc1C(C)(C)C)c1ccccc1	.	7	.	103*	.	.
O=C(COC(=O)c1c2c(nc3ccccc13)/C(=C\c1cccs1)CCC2)Nc1ccccc1	0	3	19	101*	3	74*
CN(C)C(=O)c1ccc(NC(=O)c2cccnc2)cc1	0	96*	-4	-3	.	-5
Brc1cc(-c2ccccc2)nc(-c2ccccc2)n1	0	1	51*	65	.	-45
CN1/C(=C\C(=O)COC(=O)c2ccc(O)c(O)c2)C(C)(C)c2ccccc21	0	95*	12	28	.	-3
C[n+]1ccc(/C=C/c2ccccc2O)c2ccccc21	0	4	-21	3	14	70*
CN(CC(=O)Nc1ccc(Cl)c(C(F)(F)F)c1)C(=O)C1CSC2(C)CCC(=O)N12 (centres undefined)	0	1	-5	-7	-3	2
N#Cc1ccc(S(=O)(=O)NC2CCCCNC2=O)cc1 (centres undefined)	1	-4	-8	-5	12	0
Cc1nn(-c2ccccc2)c(N)c1N=Nc1ccc(Cl)cc1	4	-2	-15	79*	24	-14
CCC(=O)Nc1nc2ccccc2n1Cc1ccc(Cl)cc1	0	17	62*	-11	8	62*
Cc1ccc2ccc(C(Nc3cccc(C(F)(F)F)c3)c3cccnc3)c(O)c2n1 (centres undefined)	8	5	65*	4	18	48
O=C(O)c1cccc2cccc(-c3c4ccc(=O)c(O)c-4oc4c(O)c(O)ccc34)c12	.	.	.	.	-45	.
Cc1cccn2c(=O)nc(SCC(=O)N3N=C(c4cccs4)CC3c3ccc(F)cc3)nc12 (centres undefined)	-1	.	25	.	-6	67*
C=CCC1(CC=C)CCCN1C(=O)c1cc(COc2ccc(C)nc2)on1	2	105*	-1	3	-3	?
Cc1cccc(NC(=O)c2ccc(COc3ccccc3)o2)n1	1	-2	13	22	-10	-3
Cc1ccc2cc(C(c3nnnn3C3CCCC3)N(Cc3cccnc3)Cc3ccco3)c(=O)[nH]c2c1 (centres undefined)	-1	-8	6	-7	-4	-5
CC(C)C[C@H](NC(=O)c1nc[nH]c1C(=O)N1CCN(C(=O)OC(C)(C)C)CC1)C(=O)OCc1ccccc1	-1	-2	6	.	-8	1
COCc1cc(C)nc(SCC(=O)Nc2ccc(N3CCOCC3)cc2)c1C#N	0	4	1	-4	-24	11
CC1=NN(C(N)=S)C(=O)C1N=Nc1c(Cl)cc([N+](=O)[O-])cc1Cl (centres undefined)	-1	.	50*	28	0	-3

Screens (PubChem)
